# Test results from article PMC9278990 (Nature structural & molecular biology, 2021).
# Entries after “also recorded” stand apart in the source; their conditions may differ. No end group written: not given here.
# Key:
# LDHA [1] = assay: Fluorescence polarization anisotropy binding to LDHA; set-up: species or system human; conditions: rhodamine B-labeled peptide, pH 7.2, 30 min on ice, n = 3
# pTyr10-LDHA = assay: LDHA activity; assay type: cell-based, human; conditions: rhodamine B-labeled peptides, pTyr10-LDHA normalized to NT; n=3
# Summary of the method: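 HEK293 cells were treated with 1 μM rhodamine B-labeled peptides for 2 h. Whole-cell lysates were immunoblotted for pTyr10-LDHA, and band density was expressed as fold change versus untreated cells. n = 3.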
# FLCN–LDHA complex = assay: FLCN-LDHA complex disruption in HEK293; assay type: cell-based, human; conditions: HEK293, exogenous addition, 6 h; n=3
# Summary of the method: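 HEK293 cells were given exogenous lactate or pyruvate for 6 h. Lysates underwent anti-FLCN IP (antibody 1 h, then protein G agarose 2 h, 4 °C), four washes in lysis buffer, Laemmli elution and immunoblotting alongside whole-cell extracts. Three independent experiments.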
# LDHA [2] = assay: LDHA kinetics and inhibition assay; assay type: biochemical, human; conditions: n = 3; for potency as compared to LDHA inhibitor FX11: 2 nM FLCN or 100 nM FLCN-10 versus 60 μM FX11, pH 7.0, 2 mM pyruvate; for mode of LDHA inhibition: 50 mM Tris-HCl pH 7.0, 2 mM pyruvate, varied NADH, 2 nM FLCN or 100 nM FLCN-10
# Summary of the method: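 Reactions contained 50 mM Tris-HCl pH 7.0, 2 mM pyruvate and varied NADH, with test protein (2 nM), test peptide (100 nM) or reference inhibitor FX11 (60 μM). Triplicates, ≥2 independent assays. IC50 came from curve fitting; Ki came from Lineweaver–Burk analysis and IC50-to-Ki conversion.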
# dimeric LDHA = assay: LDHA activity, predominantly dimeric LDHA; assay type: biochemical, human; conditions: LDHA 10 ng/μl (predominantly dimeric), increasing amounts of FLCN protein or FLCN-10; n=3
# LDHA [3] = assay: Co-immunoprecipitation of FLCN with LDHA; assay type: binding, human; conditions: expressed in HEK293 cells, FLAG IP, immunoblot
# Summary of the method: (§1)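 Lysates came from transfected HEK293 cells (24 h post-transfection) or, for endogenous FLCN IP, from LDHA or LDHB knockout HAP1 cells. Capture used anti-FLAG or anti-HA agarose (2 h, 4 °C) or anti-LDHA/anti-FLCN antibody (1 h) followed by protein G agarose (2 h, 4 °C). Beads were washed four times in NP40 lysis buffer, eluted in Laemmli buffer and immunoblotted.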
# LDHB = assay: Co-immunoprecipitation of FLCN with LDHB; assay type: binding, human; conditions: HEK293 cells, LDHB-FLAG IP; HAP1 cells
# Summary of the method: as §1
# [4] = system: LDHA/LDHB chimeric constructs; assay: Co-IP of FLCN with LDHA/LDHB chimeric constructs; assay type: binding, human; conditions: HEK293, co-IP
# LDHA [5] = assay: Cibacron Blue-agarose pulldown of LDHA; assay type: binding, human; conditions: HEK293 cells overexpressing FLCN; Cibacron blue agarose 1 h at 4 °C; n=3
# Summary of the method: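 Lysates of HEK293 cells expressing empty vector or FLCN-FLAG were incubated with Cibacron Blue agarose for 1 h at 4 °C. LDHA was immunoblotted and the pulldown:input ratio was normalized to vector.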
# LDHA [6] = assay: Native PAGE of LDHA oligomers; set-up: species or system human
# Summary of the method: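 HEK293 cells were transiently transfected with pcDNA3 constructs (TransIT-2020) for 24 h and lysed. Lysates were mixed with non-denaturing loading buffer (250 mM Tris-HCl pH 6.8, 30% glycerol, 0.05% bromophenol blue; 5× stock) for 5 min at room temperature. Samples were resolved on Tris-HCl gels in native running buffer (25 mM Tris, 192 mM glycine).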
# UOK257 cells = assay: Extracellular acidification rate; assay type: cell-based, human; conditions: n = 8
# Summary of the method: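 UOK257 cells were transfected at 50% confluency in 100-mm dishes (24 h), or left untransfected for peptide treatment. Cells were seeded at 1 × 10^5 per well 24 h before assay and treated immediately before measurement (peptide, 2 h). ECAR was read by Seahorse XF glycolytic stress test. Transfection n = 8, peptide n = 4 independent samples.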
# ccRCC cells = assay: Apoptosis in ccRCC cells on FLCN overexpression; assay type: cell-based, human; conditions: 786-O, Caki-1 and Caki-2, FLAG-tagged FLCN, immunoblot
# LDH = conditions: UOK257 lysates, 2 μg plasmid; n = 3
# [7] = overexpression of FLCN in HEK293, native PAGE
compound,measurement,setting,value
FLCN-1: peptide derived from aa 220–230 of FLCN (QRMNTAFTPFL; also: rhodamine B label (position not given here)),binding to LDHA (in words),LDHA [1],bound tightly to LDHA
same,LDHA activity in HEK293 cells,pTyr10-LDHA,effectively reduced LDHA activity
CC(=O)C(=O)O [pyruvate],effect on FLCN–LDHA complex,FLCN–LDHA complex,disruption of the FLCN–LDHA complex
folliculin [FLCN],potency as compared to LDHA inhibitor FX11,LDHA [2],greatly improved potency
same,mode of LDHA inhibition,LDHA [2],uncompetitively inhibits LDHA; also recorded: uncompetitive inhibitor of LDHA
same,inhibition of dimeric LDHA,dimeric LDHA,effectively inhibit dimeric
same,binding to LDHA (co-IP),LDHA [3],specifically bound to LDHA
same,binding to LDHB (co-IP),LDHB,no interaction with LDHB was detected
same,binding to LDHA with both domains (NC) replaced by LDHB,[4]; NC chimeric construct,completely abrogated FLCN interaction
same,binding to LDHA with LDHB N domain or C domain individually,[4]; chimeric constructs (first 22 / last 38 amino acids swapped),preserved binding
same,LDHA binding to Cib-agarose,LDHA [5],greatly diminished
same,preference for LDHA oligomeric state,LDHA [6]; dimer compared to tetramer,prefers binding to the less active LDHA dimer
same,effect on large oligomeric complexes of LDHA,LDHA [6]; [7],decrease in large oligomeric complexes of LDHA
same,formation of dimeric LDHA species (70 kDa),LDHA [6]; [7],induces formation of a dimeric LDHA species
same,"ECAR, transfection of 2 μg plasmid","UOK257 cells; UOK257, 2 μg transfection",little effect
same,"ECAR, transfection of 8 μg plasmid","UOK257 cells; UOK257, 8 μg transfection",reduced ECAR to a similar level as the FLCN-replaced control cell line
same,apoptosis in ccRCC on overexpression,ccRCC cells,induced apoptosis in ccRCC cells
same,LDH activity after transfection of 2 μg,LDH,~ 77%
FLCN-10: decapeptide derived from the FLCN loop region; aa 219–228 (AQRMNTAFTP; also: rhodamine B label (position not given here)),binding to LDHA (in words),LDHA [1],greatly enhanced binding
same,potency as compared to LDHA inhibitor FX11,LDHA [2],greatly improved potency
same,mode of LDHA inhibition,LDHA [2],uncompetitively inhibits LDHA
same,inhibition of dimeric LDHA,dimeric LDHA,effectively inhibit dimeric
CC(O)C(=O)O (centres unmarked) [lactate],effect on FLCN–LDHA complex,FLCN–LDHA complex,much milder effect on dissociation of LDHA from FLCN
